From ChEMBL document CHEMBL4184225, “Discovery of selective 2,4-diaminoquinazoline toll-like receptor 7 (TLR 7) agonists” (Bioorg Med Chem Lett, 2018)

What was measured:
[1] = molecular target: T1, Toll-like receptor 7 (Homo sapiens) (UniProt Q9NYK1); test: Agonist activity at human TLR7 expressed in HEK293 cells assessed as induction of receptor activation incubated for 6 hrs by NF-kappaB-luciferase reporter gene assay; assay type: cell-based
T1 sequence (whole entry): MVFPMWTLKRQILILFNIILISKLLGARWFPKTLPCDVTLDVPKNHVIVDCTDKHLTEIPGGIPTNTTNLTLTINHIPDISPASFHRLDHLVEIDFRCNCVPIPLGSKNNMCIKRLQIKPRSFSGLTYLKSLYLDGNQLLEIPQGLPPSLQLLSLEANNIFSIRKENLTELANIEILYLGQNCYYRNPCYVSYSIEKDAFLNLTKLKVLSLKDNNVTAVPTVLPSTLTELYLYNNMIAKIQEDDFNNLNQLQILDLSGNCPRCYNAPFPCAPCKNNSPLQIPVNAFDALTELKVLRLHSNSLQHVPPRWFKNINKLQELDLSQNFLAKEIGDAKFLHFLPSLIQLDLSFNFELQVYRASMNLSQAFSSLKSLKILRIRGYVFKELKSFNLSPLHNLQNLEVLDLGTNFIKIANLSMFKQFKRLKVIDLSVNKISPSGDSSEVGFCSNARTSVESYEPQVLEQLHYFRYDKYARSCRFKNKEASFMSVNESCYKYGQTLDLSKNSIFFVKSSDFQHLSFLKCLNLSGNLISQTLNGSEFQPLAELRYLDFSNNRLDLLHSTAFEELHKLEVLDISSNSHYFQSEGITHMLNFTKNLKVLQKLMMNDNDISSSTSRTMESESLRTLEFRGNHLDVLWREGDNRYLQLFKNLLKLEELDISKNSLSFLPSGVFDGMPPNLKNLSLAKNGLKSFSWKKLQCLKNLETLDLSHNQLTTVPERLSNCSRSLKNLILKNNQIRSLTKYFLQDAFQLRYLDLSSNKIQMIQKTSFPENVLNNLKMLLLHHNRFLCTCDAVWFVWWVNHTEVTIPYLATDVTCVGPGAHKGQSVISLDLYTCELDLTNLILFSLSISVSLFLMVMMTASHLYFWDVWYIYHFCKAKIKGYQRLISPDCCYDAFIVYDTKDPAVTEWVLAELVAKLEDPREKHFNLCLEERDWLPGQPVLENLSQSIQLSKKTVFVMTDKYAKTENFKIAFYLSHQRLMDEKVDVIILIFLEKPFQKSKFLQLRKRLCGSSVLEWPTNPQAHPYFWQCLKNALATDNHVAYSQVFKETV
Summary of the method: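 HEK293 cells transiently transfected overnight with CMV-TLR7 (wild type or dLRR2 mutant) plus NFκB-luc plasmids. Seeded at 1.67 x 10^5 cells/mL onto compound in 4% DMSO (stock), 6 h at 37°C, 5% CO2, luciferase readout. Quadruplicate dose-response. LEC is the concentration giving an effect at least two-fold above assay SD. Values averaged over independent experiments where repeated.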

[2] = molecular target: T1, Toll-like receptor 7 (Homo sapiens); test: Agonist activity at TLR7 in human PBMC assessed as suppression of HCV replicon replication in human HuH7 luc/neo cells harboring RNA encoding bicistronic expression construct comprising wild type HCV type 1b NS3-NS5B regions exposed to conditioned media from compound treated PBMCs by luciferase reporter gene assay; assay type: cell-based
Summary of the method: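 PBMCs from buffy coats of at least two donors (Ficoll), in RPMI with 10% human AB serum, 2 x 10^5 cells/well, incubated overnight with compound. Supernatant transferred onto Huh7-luc/neo replicon cells plated the day before (2.2 x 10^3/well). Luciferase read after 24 h. EC50 is the concentration applied to PBMCs giving 50% luciferase reduction. Recombinant IFN-α2a standard.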

[3] = molecular target: T2, Toll-like receptor 8 (Homo sapiens, UniProt Q9NR97); test: Agonist activity at human TLR8 expressed in HEK293 cells assessed as induction of receptor activation incubated for 6 hrs by NF-kappaB-luciferase reporter gene assay; assay type: cell-based; settings: hek293, 6 h
T2 sequence (Q9NR97 whole entry): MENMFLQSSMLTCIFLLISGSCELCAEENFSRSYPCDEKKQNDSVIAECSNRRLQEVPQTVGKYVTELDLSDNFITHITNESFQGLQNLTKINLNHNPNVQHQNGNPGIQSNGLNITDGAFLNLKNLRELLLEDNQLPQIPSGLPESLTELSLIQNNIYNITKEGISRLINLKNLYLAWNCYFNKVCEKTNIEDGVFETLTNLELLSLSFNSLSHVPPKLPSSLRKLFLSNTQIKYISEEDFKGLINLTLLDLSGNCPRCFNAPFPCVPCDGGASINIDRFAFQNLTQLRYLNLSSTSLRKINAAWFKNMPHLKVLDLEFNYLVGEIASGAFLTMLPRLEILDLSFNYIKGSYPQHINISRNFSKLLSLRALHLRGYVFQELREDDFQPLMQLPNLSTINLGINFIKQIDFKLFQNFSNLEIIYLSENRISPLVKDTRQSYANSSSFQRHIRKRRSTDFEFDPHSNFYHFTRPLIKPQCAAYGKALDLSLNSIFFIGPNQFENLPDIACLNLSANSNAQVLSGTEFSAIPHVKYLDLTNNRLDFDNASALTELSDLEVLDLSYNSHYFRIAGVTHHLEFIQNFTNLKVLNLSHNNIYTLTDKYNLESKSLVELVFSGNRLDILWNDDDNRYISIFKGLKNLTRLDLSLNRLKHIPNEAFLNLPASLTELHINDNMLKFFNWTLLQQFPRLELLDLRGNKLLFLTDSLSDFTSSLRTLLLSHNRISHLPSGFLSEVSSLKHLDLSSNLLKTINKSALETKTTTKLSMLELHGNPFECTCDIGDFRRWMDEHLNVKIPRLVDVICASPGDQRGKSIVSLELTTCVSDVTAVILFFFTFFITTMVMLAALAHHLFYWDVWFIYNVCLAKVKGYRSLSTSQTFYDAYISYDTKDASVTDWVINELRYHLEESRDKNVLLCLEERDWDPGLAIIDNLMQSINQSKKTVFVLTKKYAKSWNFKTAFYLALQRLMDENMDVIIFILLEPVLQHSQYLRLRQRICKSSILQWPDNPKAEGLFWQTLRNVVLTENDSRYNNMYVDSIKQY
Summary of the method: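 HEK293 cells transiently transfected overnight at 37°C with CMV-TLR8 plasmid (wild type or dLRR2 mutant) plus NFκB-luc reporter, then exposed to compound for 6 h at 37°C, 5% CO₂. Luciferase read-out. Quadruplicate dose-response. LEC is the concentration giving an effect at least two-fold above the assay SD, averaged over two or more independent experiments.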

[4] = Cytotoxic activity against HEK293 cells assessed as reduction in cell viability incubated for 6 hrs; assay type: cell-based; settings: human
Summary of the method: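 HEK293 cells transfected with the CMV-TLR7 construct alone, treated with a compound dilution series for 6 h at 37°C, 5% CO₂. Viability read by ATP luminescence. Reported as CC50.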

[5] = Metabolic stability in mouse liver microsomes assessed as drug metabolism after 15 mins at 1 uM; assay type: ADME, microsome; settings: read-out: Drug metabolism
Summary of the method: (§1)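 Compound at 1µM incubated with liver microsomes of the stated species. Percent of compound metabolized after 15 min.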

[6] = Metabolic stability in human liver microsomes assessed as drug metabolism after 15 mins at 1 uM; assay type: ADME, microsome; settings: read-out: Drug metabolism; summary of the method: as §1

Row | Compound | MEC [1] [µM] | MEC [2] [µM] | MEC [3] [µM] | CC50 at 6 h [4] [µM] | metabolised at 0.25 h, 1 µM [5] [%] | metabolised at 0.25 h, 1 µM [6] [%]
1 | CCCCNc1nc(N)nc2cc(C(=O)N(C)C)ccc12 | 0.1 | 0.06 | 0.5 | > 18 | – | –
2 | CCCCNc1nc(N)nc2ccc(CCc3ccccn3)cc12 | 0.1 | 0.04 | 0.3 | > 18 | – | –
3 | CCCNc1nc(N)nc2ccccc12 | 1.07 | 0.67 | 0.93 | > 25 | – | –
4 | CCCCNc1nc(N)nc2cccc(C(=O)N(C)C(C)C)c12 | 5.62 | 1.92 | > 25 | > 25 | – | –
5 | CCCCNc1nc(N)nc2cc(OC)ccc12 | 0.9 | 0.15 | 0.3 | > 18 | – | –
6 | CCCCNc1nc(N)nc2cc(C(N)=O)ccc12 | 0.4 | 0.15 | 2 | > 18 | – | –
7 | CCCCNc1nc(N)nc2ccc(C(C)O)cc12 (configuration not stated) | 12 | 8.49 | 5.8 | > 18 | – | –
8 | CCNc1nc(N)nc2ccccc12 | 3.07 | 2.27 | 0.77 | > 25 | – | –
9 | CCCCNc1nc(N)ncc1OCC | 4.7 | 1.43 | 1.1 | > 25 | – | –
10 | CCCC(C)Nc1nc(N)nc2ccccc12 (configuration not stated) | 0.71 | 0.1 | 0.17 | > 25 | – | –
11 | CNc1nc(N)nc2ccccc12 | 18.7 | 8.88 | 6.87 | > 25 | – | –
12 | CCCCNc1nc(N)nc2ccc(F)cc12 | 0.3 | 0.11 | 0.1 | > 18 | – | –
13 | CCCCNc1nc(N)nc2ccc(OC)cc12 | 5.6 | 2.44 | 1.8 | > 18 | – | –
14 | CCCCNc1nc(N)nc2cc(F)c(F)cc12 | 1.8 | 0.26 | 0.1 | > 18 | – | –
15 | CCCCNc1nc(N)nc2ccc(CCc3ccc(N(C)C)cc3)cc12 | 0.2 | 0.15 | 0.5 | > 18 | – | –
16 | CCCCNc1nc(N)nc2cccc(OC)c12 | 0.4 | 0.1 | 0.1 | > 25 | 100 | 98
17 | CCCCNc1nc(N)nc2cccc(C)c12 | 0.5 | 0.32 | 0.3 | > 25 | 100 | 96
